The values that follow come from ChEMBL document CHEMBL3585321, “Synthesis and antimicrobial activity of chloramphenicol-polyamine conjugates” (Bioorg Med Chem, 2015).

The source made the active and inactive calls. No cut-off for these calls is given here. A value given as a limit tells only on which side of the number the result lay.

In assay [1] the test system is Staphylococcus aureus. Put plainly: Antibacterial activity against methicillin-resistant Staphylococcus aureus GRE2272 assessed as inhibition of bacterial growth. Format: functional, organism-based.
Assay [2] has as its system Staphylococcus aureus. As to the kind of experiment: Antibacterial activity against methicillin-resistant Staphylococcus aureus GRE2372 assessed as inhibition of bacterial growth. The format is functional, organism-based.
For assay [3], the system named is Staphylococcus aureus. As to the kind of experiment: Antibacterial activity against methicillin-resistant Staphylococcus aureus GRE2691 assessed as inhibition of bacterial growth. The format is functional, organism-based.
Assay [4] has as its system Escherichia coli. Put plainly: Antibacterial activity against wild type Escherichia coli K-12 assessed as inhibition of bacterial growth. Format: functional, organism-based.
Assay [5] concerns Escherichia coli. Put plainly: Antibacterial activity against Escherichia coli BL21(DE3) expressing delta-tolC gene assessed as inhibition of bacterial growth. Format: functional, organism-based. In short, it runs like this: (§1)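 IC50 from bacterial cultures grown in LB medium without drug or with drug across a range of concentrations, reported in μM. Three independent experiments, each with two replicates, given as mean±SD.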

The test system of assay [6] is Escherichia coli. Put plainly: Antibacterial activity against Escherichia coli Rosetta(DE3) containing rare tRNA genes and chloramphenicol resistant gene in pLysS plasmid assessed as inhibition of bacterial growth. Format: functional, organism-based. In a few lines: as §1
The nature of assay [7]: Inhibition of Escherichia coli K-12 70S ribosome poly(U)-programmed ribosome (complex C) bearing tRNAPhe at E-site and Ac[3H]Phe-tRNA at P-site assessed as reduction in peptide bond formation using puromycin(S) substrate.
The subject of assay [8] is Staphylococcus aureus. As to the kind of experiment: Antibacterial activity against wild type Staphylococcus aureus assessed as inhibition of bacterial growth. The format is functional, organism-based.
The test system of assay [9] is Staphylococcus aureus. As to the kind of experiment: Antibacterial activity against wild type Staphylococcus aureus assessed as inhibition of bacterial growth at antibacterial IC50 level in presence of 10 times IC50 levels of putrescine. Format: functional, organism-based. In a few lines: (§2)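 Cells started at A560 0.020 in M9 medium with drug at its own growth IC50, alone or with putrescine, spermidine or spermine at 10×IC50. Cultures run until the drug-free control reached A560 0.800. Growth given as percent of control optical density. At least three experiments, two replicates each, mean±SD, p<0.05.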

In assay [10] the test system is Staphylococcus aureus. As to the kind of experiment: Antibacterial activity against wild type Staphylococcus aureus assessed as inhibition of bacterial growth at antibacterial IC50 level in presence of 10 times IC50 levels of spermine. Format: functional, organism-based. In a few lines:
as §2

In assay [11] the test system is Staphylococcus aureus. Put plainly: Antibacterial activity against wild type Staphylococcus aureus assessed as inhibition of bacterial growth at antibacterial IC50 level in presence of 10 times IC50 levels of spermidine. The format is functional, organism-based. In short, it runs like this: as §2
The test system of assay [12] is Escherichia coli. Put plainly: Antibacterial activity against wild type Escherichia coli K-12 assessed as inhibition of bacterial growth at antibacterial IC50 level in presence of 10 times IC50 levels of putrescine. The format is functional, organism-based. In a few lines: as §2
In assay [13] the test system is Escherichia coli. Put plainly: Antibacterial activity against wild type Escherichia coli K-12 assessed as inhibition of bacterial growth at antibacterial IC50 level in presence of 10 times IC50 levels of spermine. The format is functional, organism-based. In short, it runs like this:
as §2

Assay [14] deals with Escherichia coli. Put plainly: Antibacterial activity against wild type Escherichia coli K-12 assessed as inhibition of bacterial growth at antibacterial IC50 level in presence of 10 times IC50 levels of spermidine. The format is functional, organism-based. In short, it runs like this:
as §2

As to `NCCCCNC(=O)c1ccccc1C(=O)N[C@H](CO)[C@H](O)c1ccc([N+](=O)[O-])cc1` [listing 1 of 2 here], the IC50 in the assay with Staphylococcus aureus [1], in the assay with Staphylococcus aureus [2], in the assay on Staphylococcus aureus [3], in the assay with Escherichia coli [4], with Escherichia coli [5] and in the assay on Escherichia coli [6] was above 200 µM each time.

With `NCCCCNC(=O)CCC(=O)N[C@H](CO)[C@H](O)c1ccc([N+](=O)[O-])cc1` [listing 1 of 2 here], the IC50 with Staphylococcus aureus [1], with Staphylococcus aureus [2], with Staphylococcus aureus [3], with Escherichia coli [4], with Escherichia coli [5] and in the assay on Escherichia coli [6] was above 200 µM in each case.

On to `CCC[C@@H]1C[C@@H](C(=O)N[C@@H]([C@H]2O[C@H](SC)[C@H](O)[C@@H](O)[C@H]2O)[C@H](C)Cl)N(C)C1`, for which the “growth inhibition (GI)” value with Staphylococcus aureus [1] and with Staphylococcus aureus [2] was “inactive” throughout. In addition, the “growth inhibition (GI)” value in the assay on Staphylococcus aureus [3] is “Active”.

Turning to `NCCCCN(CCCN)C(=O)CCC(=O)N[C@H](CO)[C@H](O)c1ccc([N+](=O)[O-])cc1` [listing 1 of 3 here], the Ki – broadly, a measure of affinity in units of concentration, obtained from inhibition or displacement – in assay [7] came out at 1.2 µM.

As to `CC(=O)O[C@H]1C[C@@]2(C)[C@@H](C[C@@H](O)[C@H]3[C@@]4(C)CC[C@@H](O)[C@@H](C)[C@@H]4CC[C@@]32C)/C1=C(\CCC=C(C)C)C(=O)O`, the “growth inhibition (GI)” value in the assay with Staphylococcus aureus [1], in the assay on Staphylococcus aureus [2] and in the assay with Staphylococcus aureus [3] was “inactive” each time.

For the molecule GENTAMICIN, the “growth inhibition (GI)” value with Staphylococcus aureus [1] and with Staphylococcus aureus [3] was “inactive” in each case. In addition, the “growth inhibition (GI)” value in the assay with Staphylococcus aureus [2] was “Active”.

With `NCCCN(CCCCN(Cc1ccccc1)Cc1ccccc1)C(=O)CCC(=O)N[C@H](CO)[C@H](O)c1ccc([N+](=O)[O-])cc1`, the inhibition constant (Ki) in [7] was found to be 0.28 µM.

As to `CCCCCCCCCC(=O)N[C@@H](Cc1c[nH]c2ccccc12)C(=O)N[C@H](CC(N)=O)C(=O)N[C@@H](CC(=O)O)C(=O)N[C@@H]1C(=O)NCC(=O)N[C@@H](CCCN)C(=O)N[C@@H](CC(=O)O)C(=O)N[C@H](C)C(=O)N[C@@H](CC(=O)O)C(=O)NCC(=O)N[C@H](CO)C(=O)N[C@@H]([C@H](C)CC(=O)O)C(=O)N[C@@H](CC(=O)c2ccccc2N)C(=O)O[C@@H]1C`, the “growth inhibition (GI)” value with Staphylococcus aureus [1], in the assay on Staphylococcus aureus [2] and in the assay with Staphylococcus aureus [3] was “Active” throughout.

With `NCCCNCCCCNCCCNC(=O)CCC(=O)N[C@H](CO)[C@H](O)c1ccc([N+](=O)[O-])cc1` [listing 1 of 2 here], the Ki in [7] was 0.75 µM.

As to `NCCCCNC(=O)c1ccccc1C(=O)N[C@H](CO)[C@H](O)c1ccc([N+](=O)[O-])cc1` [listing 2 of 2 here], the Ki in assay [7] was found to be 8.45 µM.

Regarding `NCCCCNCCCCNCCCNC(=O)[C@@H](NC(=O)C(Cl)Cl)[C@H](O)c1ccc([N+](=O)[O-])cc1`, the Ki in assay [7] was 5 µM.

As to `CO[C@@]1(NC(=O)Cc2cccs2)C(=O)N2C(C(=O)O)=C(COC(N)=O)CS[C@@H]21`, the “growth inhibition (GI)” value in the assay with Staphylococcus aureus [1], in the assay with Staphylococcus aureus [2] and in the assay on Staphylococcus aureus [3] was “inactive” in each case.

Consider `CO[C@H]1/C=C/O[C@@]2(C)Oc3c(C)c(O)c4c(O)c(c(/C=N/N5CCN(C)CC5)c(O)c4c3C2=O)NC(=O)/C(C)=C\C=C\[C@H](C)[C@H](O)[C@@H](C)[C@@H](O)[C@@H](C)[C@H](OC(C)=O)[C@@H]1C`, for which the “growth inhibition (GI)” value in the assay on Staphylococcus aureus [1] and in the assay on Staphylococcus aureus [3] was “Active” each time. Further, the “growth inhibition (GI)” value in the assay on Staphylococcus aureus [2] was “inactive”.

For `CC[C@H]1OC(=O)[C@H](C)[C@@H](O[C@H]2C[C@@](C)(OC)[C@@H](O)[C@H](C)O2)[C@H](C)[C@@H](O[C@@H]2O[C@H](C)C[C@H](N(C)C)[C@H]2O)[C@](C)(O)C[C@@H](C)C(=O)[C@H](C)[C@@H](O)[C@]1(C)O`, the “growth inhibition (GI)” value in the assay on Staphylococcus aureus [1], with Staphylococcus aureus [2] and with Staphylococcus aureus [3] was “inactive” each time.

On to `CC(=O)N[C@@H]1[C@H](Oc2c3cc4cc2Oc2ccc(cc2Cl)[C@@H](O[C@@H]2O[C@@H](CO)[C@@H](O)[C@H](O)[C@@H]2NC(C)=O)[C@@H]2NC(=O)[C@H](NC(=O)[C@@H]4NC(=O)[C@H]4NC(=O)[C@@H](Cc5ccc(c(Cl)c5)O3)NC(=O)[C@H](N)c3ccc(O)c(c3)Oc3cc(O)cc4c3)c3ccc(O)c(c3)-c3c(O[C@H]4O[C@H](CO)[C@@H](O)[C@@H](O)[C@@H]4O)cc(O)cc3[C@@H](C(=O)O)NC2=O)O[C@@H](CO)[C@@H](O)[C@@H]1O`, for which the “growth inhibition (GI)” value in the assay with Staphylococcus aureus [1], in the assay on Staphylococcus aureus [2] and in the assay on Staphylococcus aureus [3] was “Active” each time.

Regarding `NC[C@H]1O[C@H](O[C@H]2[C@H](O)[C@@H](O[C@H]3O[C@H](CO)[C@@H](O)[C@H](N)[C@H]3O)[C@H](N)C[C@@H]2N)[C@H](O)[C@@H](O)[C@@H]1O`, the “growth inhibition (GI)” value with Staphylococcus aureus [1], in the assay on Staphylococcus aureus [2] and in the assay with Staphylococcus aureus [3] was “inactive” throughout.

Consider `NCCCCNC(=O)CCC(=O)N[C@H](CO)[C@H](O)c1ccc([N+](=O)[O-])cc1` [listing 2 of 2 here], for which the Ki in assay [7] was determined as 0.9 µM.

On to `NCCCCN(CCCN)C(=O)CCC(=O)N[C@H](CO)[C@H](O)c1ccc([N+](=O)[O-])cc1` [listing 2 of 3 here], for which the IC50 (usually the concentration at which inhibition is half-maximal) with Staphylococcus aureus [1] was above 100 µM; with Staphylococcus aureus [2], above 100 µM; in the assay with Staphylococcus aureus [3], above 200 µM; in the assay with Staphylococcus aureus [8], 12.7 µM; with Escherichia coli [4], above 150 µM; in the assay with Escherichia coli [5], above 100 µM. The IC50 with Escherichia coli [6] was above 100 µM.

With `COc1cccc(OC)c1C(=O)N[C@@H]1C(=O)N2[C@@H]1SC(C)(C)[C@@H]2C(=O)O`, the “growth inhibition (GI)” value in the assay on Staphylococcus aureus [1], in the assay on Staphylococcus aureus [2] and in the assay with Staphylococcus aureus [3] was “inactive” in each case.

On to `CN[C@H](CC(C)C)C(=O)N[C@H]1C(=O)N[C@@H](CC(N)=O)C(=O)N[C@H]2C(=O)N[C@H]3C(=O)N[C@H](C(=O)N[C@H](C(=O)O)c4cc(O)cc(O)c4-c4cc3ccc4O)[C@H](O)c3ccc(c(Cl)c3)Oc3cc2cc(c3O[C@@H]2O[C@H](CO)[C@@H](O)[C@H](O)[C@H]2O[C@H]2C[C@](C)(N)[C@H](O)[C@H](C)O2)Oc2ccc(cc2Cl)[C@H]1O`, for which the “growth inhibition (GI)” value with Staphylococcus aureus [1], in the assay on Staphylococcus aureus [2] and with Staphylococcus aureus [3] was “Active” in each case.

As to `O=C(N[C@H](CO)[C@H](O)c1ccc([N+](=O)[O-])cc1)c1nc[nH]n1`, the IC50 was above 100 µM with Staphylococcus aureus [1]; above 100 µM with Staphylococcus aureus [2]; above 100 µM in the assay with Staphylococcus aureus [3]; above 100 µM in the assay on Staphylococcus aureus [8]; above 300 µM in the assay on Escherichia coli [4]; above 300 µM with Escherichia coli [5]. Moreover, the IC50 in the assay with Escherichia coli [6] was above 300 µM. Further, in assay [7], the inhibition constant Ki amounted to 1 µM.

With `O=C(CCNC(=O)c1nc[nH]n1)N[C@H](CO)[C@H](O)c1ccc([N+](=O)[O-])cc1`, the IC50 is above 100 µM in the assay with Staphylococcus aureus [1]; above 100 µM in the assay with Staphylococcus aureus [2]; above 100 µM with Staphylococcus aureus [3]; 66 µM in the assay on Staphylococcus aureus [8]; above 200 µM in the assay with Escherichia coli [4]; above 200 µM with Escherichia coli [5]. Further, the IC50 in the assay with Escherichia coli [6] is above 200 µM. The Ki in assay [7] amounted to 4 µM.

As to `CN(C)[C@@H]1C(O)=C(C(N)=O)C(=O)[C@@]2(O)C(O)=C3C(=O)c4c(O)cccc4[C@@](C)(O)[C@H]3C[C@@H]12`, the “growth inhibition (GI)” value with Staphylococcus aureus [1] and with Staphylococcus aureus [3] was “inactive” each time. Further, the “growth inhibition (GI)” value with Staphylococcus aureus [2] was “Active”.

Turning to `NCCCNCCCCNCCCNC(=O)CCC(=O)N[C@H](CO)[C@H](O)c1ccc([N+](=O)[O-])cc1` [listing 2 of 2 here], the “growth inhibition (GI)” value in the assay with Staphylococcus aureus [9], in the assay on Staphylococcus aureus [10], in the assay with Staphylococcus aureus [11], with Escherichia coli [12], in the assay on Escherichia coli [13] and in the assay with Escherichia coli [14] was “inactive” throughout.

Consider `Cc1onc(-c2ccccc2)c1C(=O)N[C@@H]1C(=O)N2[C@@H]1SC(C)(C)[C@@H]2C(=O)O`, for which the “growth inhibition (GI)” value with Staphylococcus aureus [1], in the assay with Staphylococcus aureus [2] and in the assay with Staphylococcus aureus [3] was “inactive” in each case.

Turning to `NCCCCN(CCCN)C(=O)CCC(=O)N[C@H](CO)[C@H](O)c1ccc([N+](=O)[O-])cc1` [listing 3 of 3 here], the “growth inhibition (GI)” value with Staphylococcus aureus [9], with Staphylococcus aureus [10], in the assay on Staphylococcus aureus [11], in the assay with Escherichia coli [12], in the assay on Escherichia coli [13] and with Escherichia coli [14] was “inactive” throughout.
